Blank lines part the entries; values can stand above or below the compound they belong to.
How the values were obtained:
human recombinant PDE5A1 = human recombinant PDE5A1 (Homo sapiens, UniProt O76074); test: PDE5 fluorescent; assay type: biochemical
Procedure, shortened: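 Reactions ran 60 min at room temperature with 0.1-0.45 ng PDE5, 100 nM FAM-cGMP or FAM-cAMP substrate and test compound. Binding agent was then added for 60 min at room temperature, and fluorescence was read at ex 485/em 528 nm and converted to polarisation. Each concentration was run in duplicate. Activity was normalised between no compound (100%) and no enzyme and no compound (0%). IC50 came from sigmoidal non-linear regression; values are average ± S.E.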

AD mouse models = conditions: pharmacological treatment of two different AD mouse models; cited from earlier work
PDE6C [1] = target: T1, PDE6C (Homo sapiens, UniProt P51160); conditions: read-out: PDE6C IC50; recombinant human enzyme; cited from earlier work
[2] = test system: cGMP levels in the hippocampus of mice; conditions: dosed at 3 mg/kg; cited from earlier work
PDE6C [3] = target: T1, PDE6C; test: PDE6 fluorescent; assay type: biochemical; conditions: PDE6C vs PDE5A1
[4] = test system: hippocampal long-term potentiation (LTP); test: Hippocampal slice LTP electrophysiology, acute bath perfusion; assay type: cell-based, mice; conditions: 50 nM bath perfusion
[5] = test system: cGMP levels in the hippocampus of mice; test: Hippocampal cGMP levels after foot shock; assay type: in vivo; conditions: WT mice, 3 mg/kg ip, 180 s after foot shock; not significant (p = 0.097)
Procedure, shortened: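 Male and female C57Bl6 mice, 2-3 months old (20-25 g), received 3 mg/kg i.p. in 2% DMSO & 2% Tween, or vehicle alone. Foot shock was given 30 min later. Mice were killed by cervical dislocation and decapitation 10 s, 1 min or 3 min after shock. Hippocampi were snap-frozen. cGMP was measured by enzyme immunoassay in duplicate and normalised to BCA protein. n=3 per group; t-test/2-way ANOVA.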

T1 sequence (P51160 whole entry): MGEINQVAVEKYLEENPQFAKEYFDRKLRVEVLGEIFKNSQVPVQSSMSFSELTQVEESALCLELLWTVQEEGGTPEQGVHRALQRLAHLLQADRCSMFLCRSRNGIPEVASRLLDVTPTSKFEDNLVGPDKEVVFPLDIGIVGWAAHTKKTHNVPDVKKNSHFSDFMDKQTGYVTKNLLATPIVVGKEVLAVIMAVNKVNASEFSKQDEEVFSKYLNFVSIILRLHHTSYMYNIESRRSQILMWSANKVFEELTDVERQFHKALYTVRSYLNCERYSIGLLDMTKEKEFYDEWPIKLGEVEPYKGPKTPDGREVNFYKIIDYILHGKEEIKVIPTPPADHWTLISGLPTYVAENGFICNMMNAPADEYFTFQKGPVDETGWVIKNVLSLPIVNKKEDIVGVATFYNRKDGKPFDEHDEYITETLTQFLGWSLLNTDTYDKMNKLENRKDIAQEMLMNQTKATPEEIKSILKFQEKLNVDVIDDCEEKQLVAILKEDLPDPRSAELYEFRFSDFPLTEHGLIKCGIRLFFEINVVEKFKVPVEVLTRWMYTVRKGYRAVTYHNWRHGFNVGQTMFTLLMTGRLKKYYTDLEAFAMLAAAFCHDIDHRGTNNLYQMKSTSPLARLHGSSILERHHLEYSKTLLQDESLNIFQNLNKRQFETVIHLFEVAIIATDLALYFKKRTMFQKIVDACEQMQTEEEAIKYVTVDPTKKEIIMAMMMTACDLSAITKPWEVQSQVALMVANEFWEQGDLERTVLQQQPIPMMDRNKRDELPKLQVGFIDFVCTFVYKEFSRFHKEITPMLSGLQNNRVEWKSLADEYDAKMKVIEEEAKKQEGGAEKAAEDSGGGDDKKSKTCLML

IC50 (human recombinant PDE5A1): 0.11 ± 0.0033 µM
SMILES: COc1ccc(CNc2c3c(nc4ccccc24)CCN(C(C)=O)C3)cc1Cl [17a, 1-(10-((3-Chloro-4-methoxybenzyl)amino)-3,4-dihydrobenzo[b][1,6]naphthyridin-2(1H)-yl)ethan-1-one]

SMILES: COc1ccc(CNc2c(CO)cnc3c(C4CC4)cc(C#N)cc23)cc1Cl [compound 1]
learning and memory (AD mouse models): rescues learning and memory | IC50 (PDE6C [1]): 0.339 µM | cGMP in the hippocampus of mice [2]: elevation

selectivity for PDE5 versus PDE6 (PDE6C [3]): ~ 100 fold
SMILES: CCN1Cc2nc3ccc(C#N)cc3c(NCc3ccc(OC)c(Cl)c3)c2C1=O [compound 24a, 9-((3-Chloro-4-methoxybenzyl)amino)-2-ethyl-1-oxo-2,3-dihydro-1H-pyrrolo[3,4-b]quinoline-7-carbonitrile]

SMILES: COc1ccc(CNc2c3c(nc4ccc(C#N)cc24)CCN(C(C)=O)C3)cc1Cl [compound 6c, 2-Acetyl-10-[(3-chloro-4-methoxybenzyl)amino]-1,2,3,4-tetrahydrobenzo[b][1,6]naphthyridine-8-carbonitrile]
effect on LTP in WT slices [4]: did not have any effect | increase of hippocampal cGMP levels [5]: slight increase

— article PMC9614283 (Journal of medicinal chemistry, 2017)
